“Also recorded” adds a separate entry of the source. Like-named read-outs stand apart in the source and are kept apart here.
Experiments:
[1] = system: NIH/3T3 mouse fibroblast cells; test: mammalian cell cytotoxicity counter screen, NIH/3T3; assay type: cell-based; details: read-out: EC50 3T3 Mouse Fibroblast; NIH/3T3 cytotoxicity
Method in brief: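 NIH/3T3 mouse fibroblasts were maintained in DMEM with 5% FetalClone III. Viability was read by MTT or by a Calcein AM/Hoechst 33342 live-cell-area imaging assay. For imaging, a DMSO stock (40 μM Calcein AM, 160 μM Hoechst) was diluted 1:5 in PBS and added. After 30 min, Hoechst-stained nuclei were imaged and cells were scored live or dead by green fluorescence.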

[2] = system: Ect1/E6E7 normal-type human ectocervical cells; test: mammalian cell cytotoxicity counter screen, Ect1/E6E7; assay type: cell-based; details: for EC50: read-out: EC50 Ect1 Normal Cervical, Ect1/E6E7 cytotoxicity; for Selectivity Index SIEct1: (EC50 for Ect1 cells)/(EC50 for T. vaginalis)
[3] = system: Lactobacillus acidophilus; test: Lactobacillus acidophilus viability assay; assay type: cell-based; details: for EC50: read-out: EC50 L. acidophilus, anaerobic, 18 h; for effect on growth and viability of L. acidophilus: anaerobic conditions, at the concentrations tested (Figure 8)
Method in brief: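 Bacteria from MRS agar colonies were suspended in MRS broth, vortexed and dispensed into 96-well plates. Test compound was added in DMSO (0.5% final). Baseline OD 600 nm was read, then plates were incubated 18 h at 37 °C under anaerobic conditions (GasPak EZ Anaerobe sachets). OD 600 nm was read again to determine change from baseline.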

Trichomonas vaginalis = test: imaging-based T. vaginalis viability assay; assay type: cell-based; details: for effect of oxygen level on antitrichomonal activity: aerobic, microaerophilic and anaerobic atmospheres compared; for EC50: Trichomonas vaginalis; for extent of elimination of trichomonads: strict anaerobic atmosphere; for EC50 T. vaginalis: imaging assay, 17 h incubation, microaerophilic unless specified
T. vaginalis infection = details: after a single course of treatment; cited from earlier work
[4] = 17 h, read-out: EC50 T. vaginalis

Row | Molecule | EC50 [1] [µM] | EC50 [2] [µM] | EC50 [3] [µM] | effect of oxygen level on antitrichomonal activity (Trichomonas vaginalis) | also measured
1 | C/C=C/[C@@H]1C=C[C@@H]2C[C@H](C)CC[C@H]2[C@]1(C)/C(O)=C1/C(=O)N[C@@H](CO)C1=O [compound 50, trichosetin] | 30 | 34 | > 50 |  | 
2 | C/C=C/C=C/C1C(C)=CC2CC(C)CCC2C1(C)/C(O)=C1\C(=O)NC(CO)C1=O (stereo not drawn) [compound 53, beauversetin] | 35 | 35 | > 50 | no statistically significant change in EC50 value | effect on growth and viability of L. acidophilus [3]: no effect
3 | COC1=CC(=O)c2c(O)c3c(c(O)c2C1=O)CC(C)(O)OC3 (stereo not drawn) [compound 1, fusarubin] |  |  |  | decreased as oxygen was introduced | EC50 (Trichomonas vaginalis; [4]): 2.5 µM; extent of elimination of trichomonads (Trichomonas vaginalis): partial elimination; Selectivity Index SIEct1 [2]: 30
4 | C/C=C/[C@@H]1C=C[C@@H]2C[C@H](C)CC[C@H]2[C@]1(C)/C(O)=C1/C(=O)[C@@H](CO)N(C)C1=O [compound 49, 5’-epiequisetin] |  |  |  |  | EC50 T. vaginalis (Trichomonas vaginalis): Inactive
5 | CCS(=O)(=O)CCn1c([N+](=O)[O-])cnc1C [tinidazole] |  |  |  |  | patients cleared of the infection (T. vaginalis infection): > 90%
6 | CC1=C[C@H]2C[C@@H](C)CC[C@@H]2[C@@](C)(/C(O)=C2\C(=O)[C@H](CO)N(C)C2=O)[C@H]1/C=C/C=C/C[C@@H](C)O [compound 52, 5’-epipyrrolocin A] |  |  |  |  | EC50 T. vaginalis (Trichomonas vaginalis): Inactive
7 | pyrrolocin A [compound 51] | 6 | 10 | > 50 |  | 
8 | C/C=C/C=C/[C@H]1C(C)=C[C@H]2C[C@@H](C)CC[C@@H]2[C@@]1(C)/C(O)=C1\C(=O)[C@H](CO)N(C)C1=O [compound 56, 5’-epiphomasetin] |  |  |  |  | EC50 T. vaginalis (Trichomonas vaginalis): Inactive
9 | Cc1ncc([N+](=O)[O-])n1CCO [metronidazole, reference compound] |  |  |  | maintained consistent potency | effect on growth and viability of L. acidophilus [3]: no inhibition; patients cleared of the infection (T. vaginalis infection): > 90%
10 | C/C=C/C=C/[C@H]1C(C)=C[C@H]2C[C@@H](C)CC[C@@H]2[C@@]1(C)/C(O)=C1/C(=O)N[C@@H](CO)C1=O [compound 54, 5’-epibeauversetin] |  |  |  |  | EC50 T. vaginalis (Trichomonas vaginalis): Inactive
11 | COC1=CC(=O)c2c(O)ccc(O)c2C1=O [compound 9, 2-Methoxynaphthazarin] |  |  |  | decreased as oxygen was introduced | extent of elimination of trichomonads (Trichomonas vaginalis): complete elimination
12 | equisetin [compound 48] | 100 | 35 | > 50 |  | toxicity to / inhibition of L. acidophilus ([3]; at concentrations up to 50 μM): non-toxic
13 | COC1=CC(=O)c2c(O)c(C)c(CC(C)=O)c(O)c2C1=O [compound 2, javanicin] |  |  |  |  | EC50 (Trichomonas vaginalis; [4]): 1.3 µM; Selectivity Index SIEct1 [2]: 3.1
14 | O=C1C(O)=C([C@H]2CC[C@H](c3ccc(Cl)cc3)CC2)C(=O)c2ccccc21 [compound 37, atovaquone, reference compound] |  |  |  |  | Selectivity Index SIEct1 [2]: < 0.1
15 | phomasetin [compound 55] | 10 | 7 | > 50 |  | 
16 | COC(=O)[C@@]12Oc3cc4c(c(O)c3C(=O)C1=C(O)CC[C@@H]2O)[C@@H]1C=C[C@@]2(C4)C(=O)c3cc(C)cc(O)c3C(O)=C2C1=O [compound 46, xanthoquinodin A1] |  |  |  | maintained consistent potency | EC50 (Trichomonas vaginalis; read-out: average EC50 against T. vaginalis): 3 µM; Selectivity Index SIEct1 [2]: ~ 20; effect on growth and viability of L. acidophilus [3]: near equipotent activity against T. vaginalis and L. acidophilus; also recorded: significant inhibition

Reference: article PMC10782576 (ACS infectious diseases, 2019)
